# The source made the active and inactive calls.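 Rule for the calls, unless noted: active = viability loss from added drug above about 55%, and viability with drug at most 40%, in both replicates (limit read from the data, passing the limit was not always enough); inconclusive = both conditions met in only one replicate; inactive = neither replicate meets both conditions.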
# How the values were obtained:
# [1] = reducers of endogenous Her2 protein level, primary screen, SKBR3 breast tumor cells, AlphaScreen, ATP viability (AID 461;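 active = Her2 level under about 52% in both replicate screens, with viability over 70% of control, limit read from the data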;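 for Her2 level: lower value means less Her2 protein in the cells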;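 for viability: percent of carrier control wells set as 100% viability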); details: 18-24 h, measured here: SKBR3 viability, ATP luminescence, at 10 µM
# [2] = target: Receptor tyrosine-protein kinase erbB-2 (Homo sapiens) (UniProt P04626); experiment: as above; details: 18-24 h, at 10 µM, stronger effect = lower value
# [3] = SK-BR-3 cell growth inhibitors, pilot screen, 24 h, human (AID 572;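 active = viability at or below 10% of carrier control in both of two separate runs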;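 note: compound exposure lasted between 18 and 24 h rather than exactly 24 h; 100% = carrier-treated control wells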); details: SK-BR-3 viability, CellTiter-Glo luminescence, at 10 µM, stronger effect = lower value
# [4] = HUVEC growth inhibition – cell-based, human, primary screen (AID 575;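 active = viability at or below 30% in both replicate assays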;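 note: 100% = median of untreated cell wells with 0.1% DMSO on each plate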); details: HUVEC proliferation, CellTiter-Glo luminescence, 72 h; at 10 µM; stronger effect = lower value
# Outline: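 Timing: 72 h treatment at 37 °C; material: HUVEC primary cells; technique: CellTiter-Glo luminescence measuring cellular ATP; controls: vehicle and MePR control wells; measure: percent of median DMSO-control luminescence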
# [5] = growth inhibitors of H69AR lung tumor, primary screen, human, duplicate replicates (AID 580;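 active = viability at or under a set limit in both replicates, limit being median viability minus 3 SD, cut at about 48% in these data, passing the limit was not always enough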;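 note: 100% = mean luminescence of untreated wells and 0% = no signal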); details: H69AR lung tumor cells viability, ATP luminescence, 72 h; at 10 µM; stronger effect = lower value
# [6] = reversal of MRP1-mediated doxorubicin resistance, pilot screen, H69AR cells, doxorubicin co-treatment (AID 601); details: CellTiter-Glo, 72 h, at 10 µM; for differential viability (reversal): stronger effect = higher value
# [7] = 384-well plate pilot, post-Golgi transport modulator project, inhibition of yeast transport mutant growth (AID 636; in the data active = inhibition above about 31%); details: absorbance 615 nm, about 18 h, stronger effect = higher value
# [8] = growth suppression of yeast trafficking mutant, preliminary HTS, modulators of trafficking downstream of Golgi apparatus project, 1536-format plate, OD 615 nm (AID 637; in the data active = inhibition above about 30%); details: yeast transport mutant growth, absorbance 615 nm, 18 h; stronger effect = higher value
# [9] = H69AR cells + 2 uM doxorubicin, measured here: viability with 2 uM doxorubicin, stronger effect = lower value
# [10] = H69AR cells, compound alone cytotoxicity
# Chain of Receptor tyrosine-protein kinase erbB-2 (Homo sapiens) (P04626 whole entry, looked up): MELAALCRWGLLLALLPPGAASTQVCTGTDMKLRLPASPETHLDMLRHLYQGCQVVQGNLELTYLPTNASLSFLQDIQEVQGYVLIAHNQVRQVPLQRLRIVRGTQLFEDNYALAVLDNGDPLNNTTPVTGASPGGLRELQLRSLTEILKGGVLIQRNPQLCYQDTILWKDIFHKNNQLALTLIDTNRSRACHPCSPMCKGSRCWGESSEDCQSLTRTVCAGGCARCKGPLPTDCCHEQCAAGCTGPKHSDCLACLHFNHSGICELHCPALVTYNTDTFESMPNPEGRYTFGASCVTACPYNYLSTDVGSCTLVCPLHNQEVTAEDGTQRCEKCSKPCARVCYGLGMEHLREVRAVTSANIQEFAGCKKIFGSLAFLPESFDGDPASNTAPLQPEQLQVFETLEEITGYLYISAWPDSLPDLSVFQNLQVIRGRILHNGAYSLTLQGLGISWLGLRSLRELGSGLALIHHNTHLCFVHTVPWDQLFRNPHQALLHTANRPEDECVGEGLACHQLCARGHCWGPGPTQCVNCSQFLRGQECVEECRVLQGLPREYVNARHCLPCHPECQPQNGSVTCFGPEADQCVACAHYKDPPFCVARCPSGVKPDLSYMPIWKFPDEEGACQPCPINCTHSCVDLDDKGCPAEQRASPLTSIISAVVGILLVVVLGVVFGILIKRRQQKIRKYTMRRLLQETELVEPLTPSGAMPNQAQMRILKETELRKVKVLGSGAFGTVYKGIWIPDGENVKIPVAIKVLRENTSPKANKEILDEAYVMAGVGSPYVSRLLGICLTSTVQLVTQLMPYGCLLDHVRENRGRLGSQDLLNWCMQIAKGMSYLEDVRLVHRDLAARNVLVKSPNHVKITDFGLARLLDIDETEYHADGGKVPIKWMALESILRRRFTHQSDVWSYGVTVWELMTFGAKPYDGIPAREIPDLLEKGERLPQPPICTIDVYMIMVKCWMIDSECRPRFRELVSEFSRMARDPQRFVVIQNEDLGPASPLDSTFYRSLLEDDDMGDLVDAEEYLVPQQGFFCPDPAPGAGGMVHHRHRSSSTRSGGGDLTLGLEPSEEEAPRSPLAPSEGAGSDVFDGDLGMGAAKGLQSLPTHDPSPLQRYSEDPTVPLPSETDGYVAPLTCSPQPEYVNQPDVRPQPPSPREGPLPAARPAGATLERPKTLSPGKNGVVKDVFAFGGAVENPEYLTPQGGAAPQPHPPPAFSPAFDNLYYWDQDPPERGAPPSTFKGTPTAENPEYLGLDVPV
SMILES,viability [1] [%],Her2 level [2],viability [3],viability [4],viability [5],differential viability (reversal) ([6]; H69AR cells + 2 uM doxorubicin),"viability [6, 9] [%]","viability [6, 10] [%]",inhibition [7],inhibition [8]
Nn1c(SCC(=O)Nc2ccc(F)cc2)nnc1-c1cccnc1,90.5,81% (inactive),90.5% (inactive),95.1% (inactive),103% (inactive),7.72% (inactive),95.5,103,-0.26% (inactive),-3.67% (inactive)
COC(=O)c1ccccc1S(=O)(=O)NC(=O)c1ccccc1,107,74% (inactive),107% (inactive),107% (inactive),88.2% (inactive),5.66% (inactive),82.5,88.2,-1.82% (inactive),-3.81% (inactive)
O=C(Cn1cnc2c(cnn2-c2ccc(F)cc2)c1=O)N1CCCc2ccccc21,112,86.5% (inactive),112% (inactive),85.6% (inactive),94.4% (inactive),-7.36% (inactive),102,94.4,-4.67% (inactive),-2.79% (inactive)
COc1cccc(OC)c1C(=O)Nc1cccc(C(C)=O)c1,103,99% (inactive),103% (inactive),98.8% (inactive),98.7% (inactive),6.47% (inactive),92.2,98.7,-6.27% (inactive),0.48% (inactive)
O=C(Nc1ccc2c(c1)OCO2)c1nn(-c2ccccc2)c(=O)c2ccccc12,108,81% (inactive),108% (inactive),72.8% (inactive),74.7% (inactive),-4.67% (inactive),79.4,74.7,-1.43% (inactive),1.75% (inactive)
COc1ccccc1NC(=O)CSc1nnnn1-c1ccc2c(c1)OCO2,92,84% (inactive),92% (inactive),98.7% (inactive),90.9% (inactive),15.1% (inactive),75.8,90.9,-4.11% (inactive),0% (inactive)
Cc1cc2c(=O)n(Cc3ccco3)c(SCC(=O)NCc3ccco3)nc2s1,100,88% (inactive),100% (inactive),93.7% (inactive),81.2% (inactive),4.87% (inactive),76.4,81.2,-4% (inactive),1.9% (inactive)
FC(F)(F)c1cc(-c2ccco2)nc(N2CCOCC2)n1,86,80.5% (inactive),86% (inactive),69.1% (inactive),92.4% (inactive),18.6% (inactive),73.8,92.4,-6.93% (inactive),7.21% (inactive)
COc1cc(S(=O)(=O)N2CCOCC2)ccc1NC(=O)COC(=O)c1ccccn1,114,92% (inactive),114% (inactive),85.8% (inactive),84.8% (inactive),-12.8% (inactive),97.6,84.8,-6.71% (inactive),-0.18% (inactive)
COc1ccc(C2c3sc(=O)[nH]c3SC3C4CCC(C4)C23)cc1 (stereo not given),99.5,94.5% (inactive),99.5% (inactive),80.1% (inactive),89.7% (inactive),1.93% (inactive),87.7,89.7,6.4% (inactive),5.97% (inactive)
CCOC(=O)Nc1cc(OCC)c(NC(=O)C2CC2)cc1OCC,97,112% (inactive),97% (inactive),111% (inactive),100% (inactive),12.8% (inactive),87.3,100,-6.13% (inactive),-4.26% (inactive)
CC1=C(C(=O)NCc2ccccc2)C(c2ccccc2OCC(N)=O)NC(=O)N1 (stereo not given),93.5,77% (inactive),93.5% (inactive),89.1% (inactive),109% (inactive),15.9% (inactive),92.9,109,-4.13% (inactive),1.43% (inactive)
O=C(NC1CCCC1)C(c1ccco1)N(Cc1ccccc1)C(=O)c1csnn1 (stereo not given),88.5,76% (inactive),88.5% (inactive),76.4% (inactive),97.5% (inactive),1.57% (inactive),95.9,97.5,-8.65% (inactive),4.44% (inactive)
COc1ccc(-c2nc(C#N)c(N3CCOCC3)o2)cc1OC,111,92% (inactive),111% (inactive),89.8% (inactive),84.5% (inactive),-0.495% (inactive),85,84.5,-1.3% (inactive),9% (inactive)
Cc1ccc(NC(=O)C2CCCN2C(=O)Oc2ccccc2)cc1 (stereo not given),90.5,94.5% (inactive),90.5% (inactive),107% (inactive),91.5% (inactive),-0.415% (inactive),91.9,91.5,-6.4% (inactive),-1.64% (inactive)
COc1ccc(CCNC(=O)C2CCN(Cc3nc(-c4cccc(Cl)c4)oc3C)CC2)cc1OC,83.5,81.5% (inactive),83.5% (inactive),47.9% (inactive),73.4% (inactive),-27.2% (inactive),101,73.4,-5.13% (inactive),-1.45% (inactive)
Cc1nc(/N=C\N(C)C)sc1C(=O)Nc1ccccc1,93,82% (inactive),93% (inactive),100% (inactive),96.2% (inactive),1.87% (inactive),94.3,96.2,-5.81% (inactive),-8% (inactive)
CC(=O)NC(Cc1cc(C)ccc1C)C(=O)N1CCN(C(=O)Nc2ccc(C(C)=O)cc2)CC1 (stereo not given),102,101% (inactive),102% (inactive),109% (inactive),88.7% (inactive),-5.32% (inactive),94,88.7,-4.62% (inactive),-11.3% (inactive)
Cc1nc2ccccc2c(=O)n1/N=C/c1ccncc1,95,99.5% (inactive),95% (inactive),105% (inactive),103% (inactive),12.4% (inactive),91.1,103,-6.13% (inactive),-1.94% (inactive)
CCC(=O)Nc1ccc(Cl)c(NC(=O)C(C)C)c1,97,80% (inactive),97% (inactive),87.9% (inactive),111% (inactive),7.54% (inactive),103,111,-7.97% (inactive),6.07% (inactive)
O=C(Nc1nc2c(s1)CCc1ccccc1-2)c1cccs1,102,74% (inactive),102% (inactive),72.2% (inactive),82.9% (inactive),-4.96% (inactive),87.9,82.9,-3.33% (inactive),8.41% (inactive)
CCC(=O)NC1(C(F)(F)F)C(=O)NC(C)=C1C#N (stereo not given),102,84.5% (inactive),102% (inactive),101% (inactive),97.9% (inactive),5.2% (inactive),92.7,97.9,-4.74% (inactive),1.59% (inactive)
CN(c1ccccc1)S(=O)(=O)c1ccc(C(=O)OCC(=O)NCc2ccco2)cc1,95.5,112% (inactive),95.5% (inactive),88.5% (inactive),74.4% (inactive),-10.4% (inactive),84.8,74.4,2.03% (inactive),16.4% (inactive)
Cn1c2ccccc2c2c(C(=O)NCCCN3CCCC3=O)cn(C3CCCCC3)c(=O)c21,86,88.5% (inactive),86% (inactive),95.9% (inactive),83.7% (inactive),3.06% (inactive),80.7,83.7,-4.53% (inactive),-0.49% (inactive)
O=C(O)Cn1cc2c(n1)CCCC2,96,98% (inactive),96% (inactive),93.9% (inactive),98% (inactive),3.98% (inactive),94,98,-2% (inactive),5.41% (inactive)
Cc1ccc(S(=O)(=O)NCC(=O)N(CC(=O)NCc2ccccc2)CC2CCCO2)cc1 (stereo not given),110,91.5% (inactive),110% (inactive),108% (inactive),104% (inactive),17.9% (inactive),86.2,104,-3.65% (inactive),3.49% (inactive)
CC(C)OC(=O)CN1C(=O)C(C)(C)Oc2ccc(C(=O)NC3CC3)cc21,96,92.5% (inactive),96% (inactive),93.1% (inactive),91.6% (inactive),-2.77% (inactive),94.3,91.6,-3.2% (inactive),1.94% (inactive)
CCOCC(=O)Nc1ccc(S(=O)(=O)N2CCOCC2)cc1,95,85% (inactive),95% (inactive),92.3% (inactive),82.5% (inactive),6.46% (inactive),76.1,82.5,-4.67% (inactive),-2.7% (inactive)

# — PubChem BioAssay
